Compounds with a hit are over-represented: about 3.5% of the library has one in this group of screens.
RGS4 pot: RGS4 potentiators or activators, primary screen, cell-based, HEK293 M3R inducible RGS4, calcium flux; hit rate 0.92% among 310,000; carbachol calcium flux Fluo4; hits give low values; B-score at 10 µM;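 active = B-score of the integrated calcium signal more than 4 SD below the library mean, with starting fluorescence not abnormally high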;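 note: negative B-score means reduced calcium response which marks RGS4 activation or potentiation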
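test system = HEK293 cells with stable M3R and inducible RGS4 | schedule = recording 10 s baseline at 1 Hz, 100 s post-agonist | technique = Fluo4-AM (2 µM) calcium-flux fluorescence, kinetic read | measure = Agonist-evoked peak-minus-minimum fluorescence over baseline, integrated ratio, B score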
RGS4 block: RGS4 inhibitors, primary screen, cell-based, HEK293 M3R inducible RGS4, calcium flux. Regulator of G-protein signaling 4 (Homo sapiens), P49798. B-score at 10 µM. hit rate 0.45% among 310,000. Fluo-4 calcium flux; hits give high values; triggered by carbachol at its EC20;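 active = B-score, a plate-corrected calcium signal, over three deviations above library mean, with baseline fluorescence within five deviations of library mean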;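 note: RGS4 expression induced by doxycycline in cells with stable M3 receptor; B-score is computed from the integrated fluorescence ratio over baseline after carbachol; higher B-score means a larger calcium signal and so more RGS4 inhibition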
Target sequence (P49798 whole entry, looked up): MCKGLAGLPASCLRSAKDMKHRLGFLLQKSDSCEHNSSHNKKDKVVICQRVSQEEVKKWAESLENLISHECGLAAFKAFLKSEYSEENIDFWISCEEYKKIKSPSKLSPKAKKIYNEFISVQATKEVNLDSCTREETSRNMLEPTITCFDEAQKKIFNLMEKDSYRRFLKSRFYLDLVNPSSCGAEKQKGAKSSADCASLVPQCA
MrgX1 antag: antagonists of human MrgX1 receptor, primary screen, HEK293 cells, Fluo-4 calcium flux; hit rate 1.3% among 310,000; B-score at 10 µM; BAM8-22 antagonism; hits give low values; Mas-related G-protein coupled receptor member X1 (Homo sapiens), Q96LB2;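 active = calcium-response B-score plate-corrected more than 3 library SD below zero, starting fluorescence within 5 deviations, no agonist response on first addition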;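 note: peak minus trough fluorescence over baseline after final BAM8-22 challenge near maximal dose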
Target sequence (Q96LB2 whole entry, looked up): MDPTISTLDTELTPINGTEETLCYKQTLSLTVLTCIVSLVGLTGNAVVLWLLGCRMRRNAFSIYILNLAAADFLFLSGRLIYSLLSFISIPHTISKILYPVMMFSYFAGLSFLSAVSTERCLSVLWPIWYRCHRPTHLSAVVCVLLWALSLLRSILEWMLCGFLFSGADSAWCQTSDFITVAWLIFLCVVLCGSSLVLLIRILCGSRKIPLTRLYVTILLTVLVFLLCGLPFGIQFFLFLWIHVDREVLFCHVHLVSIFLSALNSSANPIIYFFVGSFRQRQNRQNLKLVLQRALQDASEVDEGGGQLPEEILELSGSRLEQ
MrgX1 ag: agonists of human MrgX1 receptor, primary screen, HEK293 cells, Fluo-4 calcium flux. Fluo-4 calcium fluorescence, agonist mode; hits give high values. AID 588627, 2011. B-score at 10 µM. hit rate 0.44% among 310,000. Mas-related G-protein coupled receptor member X1 (Homo sapiens), Q96LB2;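 active = calcium response B-score plate-corrected fluorescence ratio at least 3 library SD, with starting fluorescence B-score inside 5 SD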
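Material – MrgX1-expressing HEK293 cells · Input – 15,000 cells seeded per well · Dosing – compound as first of three additions · Times – overnight seeding, then 1 h dark dye loading · Measured by – kinetic Fluo-4 NW fluorescence of intracellular calcium · Read-out – B-scored fluorescence response ratio · Benchmarks – positive and negative control wells on each plate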
MrgX1 PAM: positive allosteric modulators of MrgX1, primary screen, HEK293 cells, Fluo-4 calcium flux | hit rate 0.63% among 310,000 | FDSS; hits give high values | Mas-related G-protein coupled receptor member X1 (Homo sapiens), Q96LB2 | B-score at 10 µM | AID 588675, 2011;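 active = plate-corrected calcium response at least 3 library SD above typical, normal starting fluorescence, not activating the receptor alone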;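 note: compound read alongside a low EC10 to EC30 dose of BAM8-22 agonist; peak minus trough fluorescence over baseline measured at the second addition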
An asterisk follows results filed as active; i = inactive; nt = no result shown.

SMILES	RGS4 pot	RGS4 block	MrgX1 antag	MrgX1 ag	MrgX1 PAM
CSc1ccc(S(=O)(=O)N2CCC(C(=O)Nc3cccnc3)CC2)cc1	i	i	i	i	i
CC1CCN(CCCCOc2ccc(Br)cc2)CC1	-7.4*	i	i	i	i
CCOC(=O)c1ccccc1OCc1cc(/C=N/NC(=O)c2cccnc2)ccc1OC	-7.9*	i	i	i	i
CCCN1CCN(S(=O)(=O)c2ccc3c(c2)NC(=O)C(C)C(=O)N3)CC1 (configuration not stated)	i	i	i	i	i
COc1ccccc1/C=C/CN1CCCC(CCC(=O)NCc2ccc(F)c(F)c2)C1 (configuration not stated)	i	i	i	i	i
CCc1ccc(CNC(=O)c2cc3c(C)nc4ccccc4c3o2)cc1	i	i	i	i	i
COc1ccc2c(C)cc(Sc3nnnn3-c3ccccc3)nc2c1	i	i	i	i	i
O=[N+]([O-])c1nn(-c2ccc3c(c2)OCCO3)n(O)c1=NC1CCN(Cc2ccccc2)CC1	i	i	-5.1*	i	i
Cc1nc2cc(Cl)ccc2c(=O)n1Cc1ccncc1	i	i	i	i	i
CC(C)c1ccc(/C=C/C(=O)NC(=S)Nc2ccc(CN3CCOCC3)cc2)cc1	-8.8*	i	i	i	i
Cc1ccc2oc(-c3cccc(NC(=S)NC(=O)c4cccs4)c3)nc2c1	i	i	i	i	i
O=C(Nc1ccncc1)c1cc(-c2cccc(Br)c2)nc2ccccc12	i	i	i	i	i
Cc1nn(C(C)C(=O)NCc2cccs2)c(C)c1[N+](=O)[O-] (configuration not stated)	i	i	i	i	i
O=[N+]([O-])c1ccc(S(=O)(=O)Nc2ccc(-c3ccc(N4CCCC4)nn3)cc2)cc1	i	i	i	i	6.7*
Cn1cccc1/C=N/n1c(-c2ccc(Cl)cc2Cl)n[nH]c1=S	i	i	i	27*	i
N#Cc1nccnc1S(=O)(=O)c1cccs1	-7.8*	i	i	i	i
CC1CCN(Cc2ccc(NC(=O)C3CCN(c4nnc(-n5cccc5)s4)CC3)cc2)CC1	-8.2*	i	i	i	i
N/C(=N\OC(=O)c1ccc(Cl)c(Cl)c1)c1cccc(CSc2ccccn2)c1	-7.5*	i	i	i	i
CCCCCCCCC/C(=N\O)c1ccccn1	-10*	i	i	i	i
CC[n+]1c(/C=C/N(C)c2ccccc2)oc2ccc(F)cc21	i	i	-4.7*	i	i
Cc1ccc(-n2nnnc2-c2cccc(C)c2)cc1	i	i	i	i	i
O=C(CN1CCN(C(=O)c2ccco2)CC1)N1CCc2[nH]c3ccccc3c2C1	i	i	-5.9*	i	i
N#C/C(=C\c1cccnc1)c1nc2c(s1)CCCC2	i	i	-5.5*	i	i
C/C(=C/C#N)Nc1ccc(C)cc1	i	i	i	i	12*
CN1CCN(C(=O)C2CC(=O)N(c3ccc(Cl)cc3)C2)CC1 (configuration not stated)	i	i	i	i	i
SMILES	RGS4 pot	RGS4 block	MrgX1 antag	MrgX1 ag	MrgX1 PAM
O=C(N/N=C/c1ccco1)c1cccc(S(=O)(=O)Nc2ccccc2Cl)c1	i	i	i	i	i
COC(=O)c1ccc2c(c1)C(=O)/C(=C/c1ccc(O)cc1)O2	i	i	-5.3*	i	i
COc1cccc(/C=N/Nc2snc(SC)c2C#N)c1O	i	i	-5.4*	i	i
COC(=O)c1sc(NC(=O)C(C)C)c(C(=O)OC)c1C	i	i	i	i	i
COc1ccc(N2CCN(S(=O)(=O)CCNC(=O)/C=C/c3ccccc3)CC2)cc1	i	i	i	i	i
O=[N+]([O-])c1ccc(OCC(O)CNC2CCCC2)cc1 (configuration not stated)	i	i	i	28*	i
CCOC(=O)c1sc(=NC(=O)CCSc2ccccc2)n(C)c1C	i	i	i	i	i
CC(=O)Nc1ccc(S(=O)(=O)NCc2ccc(C(=O)NCCN3CCCCCC3)cc2)cc1	i	i	-9.4*	i	i
Nc1c(Cl)nc(-c2ccccc2)nc1Cl	i	i	i	i	i
Cc1ccc(C)c(N2CCN(C(=O)c3ccc(CS(=O)Cc4cccc(Cl)c4)o3)CC2)c1 (configuration not stated)	-8.7*	i	i	i	i
O=C(CCSc1ccccc1)N1CCCC1	i	i	i	i	i
Cc1ccccc1N/N=C/c1sc(=O)n(Cc2cccc(C(=O)O)c2)c1Cl	i	i	i	i	i
O=S(=O)(c1cccc(-c2csc(N/N=C/c3ccco3)n2)c1)N1CCOCC1	-8.6*	i	i	i	i
CC(C)=CCOc1c2ccoc2cc2oc(=O)ccc12	i	i	-5.7*	i	i
Cn1ncc(Br)c1C(=O)NC1CCCCCCC1	i	i	nt	nt	nt
CC(=O)/C(=N/Nc1ccc(Br)cc1)N1CCCc2ccccc21	-7.7*	i	i	i	i
CCOC(=O)C1=C(N)n2c(s/c(=C/c3ccco3)c2=O)=C(C(=O)OC)C1c1ccco1 (configuration not stated)	i	i	-5.7*	i	i
N=C(N)SCc1cn(-c2ccccc2)nc1-c1ccc(Br)cc1	-7.5*	i	nt	nt	nt
COc1ccc(/C=c2\s/c(=C/C(=O)c3ccc(C)cc3)[nH]c2=O)cc1OC	i	i	i	29*	i
O=C(c1ccccc1)c1c2c(cc3sc4ccccc4[n+]13)-c1cccc3cccc-2c13	nt	nt	-8.8*	i	i
Cc1ccccc1NC(=O)/C(=C/c1ccccc1)c1ccccc1	i	i	i	i	8.1*
O=C(CCC1CCCCC1)NCCN1C2=NC[C@H](Cc3ccccc3)N2C[C@H]1Cc1ccc(O)cc1	-8*	i	i	i	i
